system: not listed separately; test: Drug uptake in Sprague-Dawley rat liver mitochondria incubated for 1 hr followed by compound washout measured after 10 mins by 31P-NMR analysis; format: ADME; conditions: not given
Procedure, shortened: (§1)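 Sprague−Dawley male rat livers (120−150 g) perfused via the portal vein, non-recirculating, at 37 °C with KH bicarbonate buffer (95% O2/5% CO2, pH 7.35) at 3 mL/min/g. After 30 min equilibration, 0.1 mM compound was given for 1 h, followed by a 10 min ice-cold KH washout. Liver homogenised in 0.25 M sucrose/10 mM HEPES pH 7.5; cytosol and mitochondria separated by differential centrifugation and levels reported as μmol/g. 3−9 experiments, mean ± SD.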

Structure (SMILES)	Drug uptake
CC(C)(C)/[N+]([O-])=C/c1ccc(OCCCC[P+](c2ccccc2)(c2ccccc2)c2ccccc2)cc1.[Br-]	Active
CCOP(=O)(OCC)C(C)(C)NCCCCCCCC[P+](c1ccccc1)(c1ccccc1)c1ccccc1.[Br-]	Active

system: not listed separately; test: Toxicity against Chlamydomonas reinhardtii D66 assessed as loss of photosynthetic activity after 1 hr; conditions: Chlamydomonas reinhardtii D66 cells, read-out: LD50
Procedure, shortened: (§2)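 Cell wall-less C. reinhardtii D66 grown in Tris acetate phosphate medium to 1−5 × 10^6 cells/mL at 25 °C. Exposed 1 h at 25 °C to 0.01−1 mM compound (DMSO ≤0.1%), under saturating light for photosynthesis or in the dark for respiration. NaHCO3 added (1 mM), then O2 measured by Clark electrode against DMSO control. LD50 is the concentration giving 50% activity loss.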

Structure (SMILES)	LC50 at 1 h [µM]
CC(C)(C)/[N+]([O-])=C/c1ccccc1	> 500
CCOP(=O)(OCC)C1(C)CCCN1 (stereo not given)	> 1000
CC(C)(C)/[N+]([O-])=C/c1ccc(OCCCC[P+](c2ccccc2)(c2ccccc2)c2ccccc2)cc1.[Br-]	100
CCOP(=O)(OCC)C(C)(C)NCCCC[P+](c1ccccc1)(c1ccccc1)c1ccccc1.[Br-]	500
CCOP(=O)(OCC)C(C)(C)NCCCCCC[P+](c1ccccc1)(c1ccccc1)c1ccccc1.[Br-]	250
CCOP(=O)(OCC)C(C)(C)NCCCCCCCC[P+](c1ccccc1)(c1ccccc1)c1ccccc1.[Br-]	100
CCOP(=O)(OCC)C(C)(C)NCCCCCCCCCCCC[P+](c1ccccc1)(c1ccccc1)c1ccccc1.[Br-]	< 25

system: Liver; test: Toxicity against Sprague-Dawley rat liver assessed as mitochondrial membrane potential incubated for 1 hr followed by compound washout measured after 10 mins; format: tissue-based; conditions: not given
Procedure, shortened: (§3)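 Livers perfused at 37 °C with 0.1 mM compound for 1 h, then 10 min cold KH washout. Mitochondria isolated in ice-cold 0.3 M sucrose by differential centrifugation for membrane potential measurement. RCR was taken as respiration with 0.5 mM ADP divided by respiration after ADP phosphorylation ended, in KH2PO4/EDTA/MOPS/MgCl2 with glutamate 20 mM and malate 1 mM, pH 7.2, 37 °C. Mean ± SD.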

Structure (SMILES)	Activity [mV]
CC(C)(C)/[N+]([O-])=C/c1ccccc1	178.9
CC(C)(C)/[N+]([O-])=C/c1ccc(OCCCC[P+](c2ccccc2)(c2ccccc2)c2ccccc2)cc1.[Br-]	170.7
CCOP(=O)(OCC)C(C)(C)NCCCCCC[P+](c1ccccc1)(c1ccccc1)c1ccccc1.[Br-]	174.2
CCOP(=O)(OCC)C(C)(C)NCCCCCCCC[P+](c1ccccc1)(c1ccccc1)c1ccccc1.[Br-]	171.9

system: Liver; test: Toxicity against Sprague-Dawley rat liver assessed as ATP content incubated for 1 hr followed by compound washout measured after 10 mins; format: tissue-based; conditions: not given
Procedure, shortened: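 Rat livers perfused at 37 °C with KH buffer containing 0.1 mM compound for 1 h, then washed out for 10 min with cold KH. Organ freeze-clamped in liquid nitrogen and ATP measured enzymatically in perchloric extracts, given as μmol/g. Mean ± SD of 3−9 experiments.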

Structure (SMILES)	Activity [µmol/g]
CC(C)(C)/[N+]([O-])=C/c1ccccc1	2.11
CC(C)(C)/[N+]([O-])=C/c1ccc(OCCCC[P+](c2ccccc2)(c2ccccc2)c2ccccc2)cc1.[Br-]	1.95
CCOP(=O)(OCC)C(C)(C)NCCCCCC[P+](c1ccccc1)(c1ccccc1)c1ccccc1.[Br-]	2.29
CCOP(=O)(OCC)C(C)(C)NCCCCCCCC[P+](c1ccccc1)(c1ccccc1)c1ccccc1.[Br-]	2.08

system: not listed separately; test: Drug uptake in Sprague-Dawley rat liver cytosol incubated for 1 hr followed by compound washout measured after 10 mins by 31P-NMR analysis; format: ADME, tissue-based; conditions: not given; procedure, shortened: as §1

Structure (SMILES)	Drug uptake
CC(C)(C)/[N+]([O-])=C/c1ccc(OCCCC[P+](c2ccccc2)(c2ccccc2)c2ccccc2)cc1.[Br-]	Not Active
CCOP(=O)(OCC)C(C)(C)NCCCCCCCC[P+](c1ccccc1)(c1ccccc1)c1ccccc1.[Br-]	Active

system: not listed separately; test: Toxicity against Chlamydomonas reinhardtii D66 assessed as loss of respiratory activity after 1 hr; conditions: Chlamydomonas reinhardtii D66 cells, read-out: LD50; procedure, shortened: as §2

Structure (SMILES)	LC50 at 1 h [µM]
CC(C)(C)/[N+]([O-])=C/c1ccccc1	> 500
CCOP(=O)(OCC)C1(C)CCCN1 (stereo not given)	> 1000
CC(C)(C)/[N+]([O-])=C/c1ccc(OCCCC[P+](c2ccccc2)(c2ccccc2)c2ccccc2)cc1.[Br-]	50
CCOP(=O)(OCC)C(C)(C)NCCCC[P+](c1ccccc1)(c1ccccc1)c1ccccc1.[Br-]	400
CCOP(=O)(OCC)C(C)(C)NCCCCCC[P+](c1ccccc1)(c1ccccc1)c1ccccc1.[Br-]	100
CCOP(=O)(OCC)C(C)(C)NCCCCCCCC[P+](c1ccccc1)(c1ccccc1)c1ccccc1.[Br-]	75
CCOP(=O)(OCC)C(C)(C)NCCCCCCCCCCCC[P+](c1ccccc1)(c1ccccc1)c1ccccc1.[Br-]	< 25

system: not listed separately; test: Drug uptake in Sprague-Dawley rat liver cytosol incubated for 1 hr followed by compound washout measured after 10 mins; format: ADME, tissue-based; conditions: not given; procedure, shortened: as §1

Structure (SMILES)	Drug uptake [µmol/g]
CC(C)(C)/[N+]([O-])=C/c1ccccc1	0.88
CC(C)(C)/[N+]([O-])=C/c1ccc(OCCCC[P+](c2ccccc2)(c2ccccc2)c2ccccc2)cc1.[Br-]	0.12
CCOP(=O)(OCC)C(C)(C)NCCCCCC[P+](c1ccccc1)(c1ccccc1)c1ccccc1.[Br-]	0.93
CCOP(=O)(OCC)C(C)(C)NCCCCCCCC[P+](c1ccccc1)(c1ccccc1)c1ccccc1.[Br-]	0.64

system: not listed separately; test: Dissociation constant, pKa of the compound in Krebs-Henseleit buffer; format: physicochemical; conditions: not given
Procedure, shortened: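 31P NMR titration at 25 °C in Krebs−Henseleit buffer, with shifts referenced to external phosphoric acid and a D2O capillary as lock. Diethoxyphosphoryl shift plotted against pH (range 1.5−12) and fitted to the Henderson−Hasselbalch equation by nonlinear regression. Three independent titrations per compound, mean ± SEM.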

Structure (SMILES)	pKa
CCOP(=O)(OCC)C1(C)CCCN1 (stereo not given)	7.01
CCOP(=O)(OCC)C(C)(C)NCCCC[P+](c1ccccc1)(c1ccccc1)c1ccccc1.[Br-]	5.9
CCOP(=O)(OCC)C(C)(C)NCCCCCC[P+](c1ccccc1)(c1ccccc1)c1ccccc1.[Br-]	6.53
CCOP(=O)(OCC)C(C)(C)NCCCCCCCC[P+](c1ccccc1)(c1ccccc1)c1ccccc1.[Br-]	6.94
CCOP(=O)(OCC)C(C)(C)NCCCCCCCCCCCC[P+](c1ccccc1)(c1ccccc1)c1ccccc1.[Br-]	6.85

system: Liver; test: Toxicity against Sprague-Dawley rat liver assessed as respiratory control ratio incubated for 1 hr followed by compound washout measured after 10 mins; format: tissue-based; conditions: not given; procedure, shortened: as §3

Structure (SMILES)	Ratio
CC(C)(C)/[N+]([O-])=C/c1ccccc1	5.5
CC(C)(C)/[N+]([O-])=C/c1ccc(OCCCC[P+](c2ccccc2)(c2ccccc2)c2ccccc2)cc1.[Br-]	4.7
CCOP(=O)(OCC)C(C)(C)NCCCCCC[P+](c1ccccc1)(c1ccccc1)c1ccccc1.[Br-]	5.7
CCOP(=O)(OCC)C(C)(C)NCCCCCCCC[P+](c1ccccc1)(c1ccccc1)c1ccccc1.[Br-]	5.2

system: NIH3T3; test: (§4) Cytotoxicity against mouse 3T3 cells assessed as cell viability after 3 hrs by spectrophotometric analysis; format: cell-based; conditions: nih3t3, 3 h
Procedure, shortened: (§5)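 Confluent 3T3 fibroblasts (DMEM, 10% FCS, 37 °C, 5% CO2) were switched to phenol red-free DMEM with 1% glucose and exposed 3 h to compound at 0.01−5 mM final (0.1% DMSO). Cells were then given neutral red (50 μg/mL, 2% FCS MEM) for 2 h and read at 540 nm. LD50 and LD10 were taken from dose−response curves over 3−6 experiments.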

Structure (SMILES)	LD10 [mM]
CC(C)(C)/[N+]([O-])=C/c1ccccc1	4.1
CCOP(=O)(OCC)C1(C)CCCN1 (stereo not given)	78
CC(C)(C)/[N+]([O-])=C/c1ccc(OCCCC[P+](c2ccccc2)(c2ccccc2)c2ccccc2)cc1.[Br-]	0.05
CCOP(=O)(OCC)C(C)(C)NCCCC[P+](c1ccccc1)(c1ccccc1)c1ccccc1.[Br-]	0.4
CCOP(=O)(OCC)C(C)(C)NCCCCCC[P+](c1ccccc1)(c1ccccc1)c1ccccc1.[Br-]	0.2
CCOP(=O)(OCC)C(C)(C)NCCCCCCCC[P+](c1ccccc1)(c1ccccc1)c1ccccc1.[Br-]	0.15
CCOP(=O)(OCC)C(C)(C)NCCCCCCCCCCCC[P+](c1ccccc1)(c1ccccc1)c1ccccc1.[Br-]	0.05

system: not listed separately; test: as §4; format: cell-based, NIH3T3; conditions: 3T3 cells (NIH3T3), read-out: LD50; procedure, shortened: as §5

Structure (SMILES)	CC50 at 3 h [µM]
CC(C)(C)/[N+]([O-])=C/c1ccccc1	7200
CC(C)(C)/[N+]([O-])=C/c1ccc(OCCCC[P+](c2ccccc2)(c2ccccc2)c2ccccc2)cc1.[Br-]	200
CCOP(=O)(OCC)C(C)(C)NCCCC[P+](c1ccccc1)(c1ccccc1)c1ccccc1.[Br-]	700
CCOP(=O)(OCC)C(C)(C)NCCCCCC[P+](c1ccccc1)(c1ccccc1)c1ccccc1.[Br-]	600
CCOP(=O)(OCC)C(C)(C)NCCCCCCCC[P+](c1ccccc1)(c1ccccc1)c1ccccc1.[Br-]	300
CCOP(=O)(OCC)C(C)(C)NCCCCCCCCCCCC[P+](c1ccccc1)(c1ccccc1)c1ccccc1.[Br-]	100

system: Liver; test: Metabolic stability in Sprague-Dawley rat liver incubated for 1 hr followed by compound washout measured after 10 mins by 31P-NMR analysis; format: ADME, tissue-based; conditions: not given

Structure (SMILES)	Stability
CC(C)(C)/[N+]([O-])=C/c1ccc(OCCCC[P+](c2ccccc2)(c2ccccc2)c2ccccc2)cc1.[Br-]	Stable
CCOP(=O)(OCC)C(C)(C)NCCCCCCCC[P+](c1ccccc1)(c1ccccc1)c1ccccc1.[Br-]	Stable

system: NIH3T3; test: Cytotoxicity against mouse 3T3 cells assessed as LDH release per mg of protein at LD10 concentration after 1 hr by spectrophotometric analysis; format: cell-based; conditions: nih3t3, 1 h
Procedure, shortened: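 LDH released into the supernatant was measured after 1 h with a kit and expressed per mg protein. Total LDH was obtained from a Triton X-100 (1%) lysis control. Means of 3−6 independent experiments.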

Structure (SMILES)	Activity [IU]
CC(C)(C)/[N+]([O-])=C/c1ccccc1	14.2
CCOP(=O)(OCC)C1(C)CCCN1 (stereo not given)	13.1
CC(C)(C)/[N+]([O-])=C/c1ccc(OCCCC[P+](c2ccccc2)(c2ccccc2)c2ccccc2)cc1.[Br-]	49.7
CCOP(=O)(OCC)C(C)(C)NCCCC[P+](c1ccccc1)(c1ccccc1)c1ccccc1.[Br-]	10.2
CCOP(=O)(OCC)C(C)(C)NCCCCCC[P+](c1ccccc1)(c1ccccc1)c1ccccc1.[Br-]	14.9
CCOP(=O)(OCC)C(C)(C)NCCCCCCCC[P+](c1ccccc1)(c1ccccc1)c1ccccc1.[Br-]	17.7
CCOP(=O)(OCC)C(C)(C)NCCCCCCCCCCCC[P+](c1ccccc1)(c1ccccc1)c1ccccc1.[Br-]	44.7

system: not listed separately; test: Drug uptake in Sprague-Dawley rat liver mitochondria incubated for 1 hr followed by compound washout measured after 10 mins; format: ADME; conditions: not given; procedure, shortened: as §1

Structure (SMILES)	Drug uptake [µmol/g]
CC(C)(C)/[N+]([O-])=C/c1ccccc1	< 0.05
CC(C)(C)/[N+]([O-])=C/c1ccc(OCCCC[P+](c2ccccc2)(c2ccccc2)c2ccccc2)cc1.[Br-]	1.95
CCOP(=O)(OCC)C(C)(C)NCCCCCC[P+](c1ccccc1)(c1ccccc1)c1ccccc1.[Br-]	1.55
CCOP(=O)(OCC)C(C)(C)NCCCCCCCC[P+](c1ccccc1)(c1ccccc1)c1ccccc1.[Br-]	1.32
